Screens: PubChem BioAssay, The Scripps Research Institute Molecular Screening Center
TAAR1 agonist – agonists of human TAAR1 | actives 0.99% (n = 360,000) | AID 624467 | Q96RJ0 | CHO RD-HGA16 TAAR1, Fluo-8 calcium fluorescence; vehicle wells 0%, saturating PEA agonist 100% | activation, % at 3 µM;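 active = activation above the mean activation of all test compounds in the run plus 3 SD, cut at about 38% in these data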
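Benchmarks: low control DMSO, high control PEA (EC100); System: CHO RD-HGA16 cells carrying human TAAR1 plus Gα16; Detection: Fluo-8 fluorescence, 5 s baseline then 140 s kinetic read; Schedule: 17-24 h plating, Fluo-8 75 min 37 °C, 30 min RT; Read-out basis: % activation from peak over basal fluorescence ratio, DMSO-to-PEA scaled.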
CHO parental Ca – counter-screen for OX1R antagonists: effect in parental CHO cells; actives 0.63% (n = 330,000); parental CHO-K1, ATP-induced calcium, Fluo-8 fluorescence; inhibition, % at 5.6 µM;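 active = inhibition above that plate's mean sample inhibition plus 3 SD, cut at about 26% in these data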
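Material: Parental CHO cells | Reagent: ATP | Compound dosing: Single nominal dose of 5.6 µM per compound | Detection: Intracellular calcium via Fluo-8 no-wash fluorescent dye | Read-out: % inhibition of ATP-induced calcium mobilization | Benchmarks: Low control ATP plus DMSO, high control DMSO only | Replicates: Singlicate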
OX1R antag-1 – blocks the human orexin 1 receptor. CHO/OX1R cells, Fluo-8 calcium fluorescence, orexin A. inhibition, % at 5 µM. actives 0.43% (n = 330,000). AID 434989;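 active = inhibition above its plate's threshold, mean inhibition of all tested compounds on the plate plus 3 SD, cut at about 37% in these data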
Target sequence (O43613 whole entry, looked up): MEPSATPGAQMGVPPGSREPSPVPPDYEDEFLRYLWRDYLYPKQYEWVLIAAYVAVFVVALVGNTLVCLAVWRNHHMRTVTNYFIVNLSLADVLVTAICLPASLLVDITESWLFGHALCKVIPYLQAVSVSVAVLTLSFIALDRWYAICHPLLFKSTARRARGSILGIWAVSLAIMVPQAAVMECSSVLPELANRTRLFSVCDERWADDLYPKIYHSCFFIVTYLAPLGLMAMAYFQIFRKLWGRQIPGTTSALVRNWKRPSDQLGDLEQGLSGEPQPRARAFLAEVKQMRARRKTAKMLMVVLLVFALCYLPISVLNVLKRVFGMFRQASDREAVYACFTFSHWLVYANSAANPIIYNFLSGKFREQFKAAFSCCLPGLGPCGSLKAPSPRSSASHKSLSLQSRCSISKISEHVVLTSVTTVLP
GPR7 antagonist – human neuropeptides B/W receptor 1 antagonism; GPR7-expressing cells, fluorescence antagonist assay; actives 1.1% (n = 290,000); AID 1861; inhibition, % at 4.4 µM; in the data active = inhibition above about 16%, passing the limit was not always enough;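 note: cells stimulated with the agonist NPW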
Target sequence (P48145 whole entry, looked up): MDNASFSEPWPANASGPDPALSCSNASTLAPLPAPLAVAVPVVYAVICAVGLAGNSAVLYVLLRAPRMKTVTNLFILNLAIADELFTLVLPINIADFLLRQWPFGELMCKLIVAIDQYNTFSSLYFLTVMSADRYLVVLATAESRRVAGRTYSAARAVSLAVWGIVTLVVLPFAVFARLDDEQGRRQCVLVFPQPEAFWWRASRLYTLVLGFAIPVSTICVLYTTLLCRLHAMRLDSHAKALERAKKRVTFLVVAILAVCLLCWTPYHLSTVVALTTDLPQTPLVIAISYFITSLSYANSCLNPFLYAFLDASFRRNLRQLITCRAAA
OX1R antag-2 – OX1R (human) antagonism | actives 1.8% (n = 330,000) | inhibition, % at 6.6 µM | OX1R-expressing cells, FRET antagonist read-out; in the data active = inhibition mostly above about 38%, no sharp cut-off; inactive = mostly below about 40%
TAAR1 antag – antagonists of human TAAR1 | inhibition, % at 3 µM | CHO RD-HGA16 TAAR1, Fluo-8 calcium fluorescence, antagonist | Q96RJ0 | AID 624466 | actives 1.5% (n = 360,000);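 active = inhibition above a per-plate cutoff, the mean inhibition of test compounds on that plate plus 3 SD, cut at about 49% in these data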
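Assay system: RD-HGA16 CHO cells with stable hTAAR1 and Gα16 / Reagent: EC80 β-phenethylamine stimulus / Doses: 3 µM, single point / Timing: dye loading 75 min at 37 °C, then 30 min room temperature / Measured by: Fluo-8 intracellular calcium dye fluorescence, real-time kinetic reads / Controls: vehicle wells and EC80 agonist wells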
TAAR1 ag confirm – confirmation of human TAAR1 agonists. shares compounds with TAAR1 agonist. CHO RD-HGA16 TAAR1, Fluo-8 calcium fluorescence; scaled: DMSO 0%, maximal phenethylamine 100%. activation, % at 3 µM. actives 82% (n = 2,400). AID 651783;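 active = activation above a cutoff set at the run's mean compound activation plus 3 SD, cut at about 39% in these data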
Ga16 ag counter – nonselective agonist in parental cells, TAAR1 agonist counter-screen; shares compounds with TAAR1 agonist; actives 50% (n = 2,400); AID 651787; activation, % at 3 µM; CHO-Ga16 parental, Fluo-8 calcium fluorescence; normalized to maximal ATP response, DMSO zero;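 active = activation above the run cutoff, the mean activation over all tested wells plus 3 SD, cut at about 12% in these data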
TAAR1 desens – human TAAR1 agonist that also desensitizes the receptor; AID 651951; CHO RD-HGA16 hTAAR1, Fluo-8 calcium, beta-PEA response inhibition; inhibition, % at 3 µM; actives 46% (n = 2,400); shares compounds with TAAR1 agonist;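 active = inhibition above the run cutoff, the mean inhibition of all test compounds plus 3 SD, cut at about 49% in these data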;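 note: beta-PEA stimulus applied at its EC80; loss of beta-PEA calcium signal after compound pretreatment read as receptor desensitization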
Ga16 nonsel ant – nonselective Ga16 antagonism, counter-screen; inhibition, % at 3 µM; shares compounds with TAAR1 agonist; CHO-Ga16 ATP-induced calcium, Fluo-8 fluorescence; actives 39% (n = 2,400);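 active = inhibition above the plate's mean compound inhibition plus 3 SD, computed per plate, cut at about 22% in these data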
Each line names hits and unclear results; the compound was inactive in the other large screens (follow-up assays come after a bar, where shown). Hits are enriched below; roughly 4.6% of the tested compounds scored in any of these assays.

CC(C)[C@H](NC(=O)c1ccc(Cl)cc1Cl)C(=O)N1CCC[C@H]1C(=O)NCc1ccccc1	none (no result: CHO parental Ca, OX1R antag-1, GPR7 antagonist, OX1R antag-2)
CCOCCCn1c(=S)[nH]c2cc(C(=O)NCCc3ccccc3)ccc2c1=O	TAAR1 agonist 44 | TAAR1 ag confirm 50 | Ga16 ag counter inactive | TAAR1 desens inactive | Ga16 nonsel ant inactive
Cc1ccc(C(=O)NC(=S)NNC(=O)c2ccccc2)cc1	TAAR1 agonist 153, TAAR1 antag 102 | TAAR1 ag confirm 123 | Ga16 ag counter 98 | TAAR1 desens 97 | Ga16 nonsel ant 69
CCC(O)(CC)C(=O)N=Nc1c(O)[nH]c2ccccc12	none
CCOC1=C2CN(S(=O)(=O)c3ccc(C)cc3)[C@H](c3ccccc3)C[C@H]2n2c(=O)n(-c3ccccc3)c(=O)n2C1	none (no result: CHO parental Ca, OX1R antag-1, GPR7 antagonist, OX1R antag-2)
O=C(CN1N=C(c2ccc(Cl)cc2)CCC1=O)NCCN1CCc2ccccc2C1	none
CN(C)S(=O)(=O)c1ccc(-c2ccccc2)cc1	none
CCN(CC)S(=O)(=O)c1ccc(C)c(NC(=O)COC(=O)CNC(=O)c2ccc(C(C)(C)C)cc2)c1	none
Cc1nc(SC2CC(=O)N(c3ccccc3)C2=O)n[nH]1 (stereo not given)	none
CC(Oc1ccc(Cl)cc1Cl)C(=O)Nc1ccc(N2CCN(C)CC2)cc1 (stereo not given)	TAAR1 agonist 53 | TAAR1 ag confirm 60 | Ga16 ag counter inactive | TAAR1 desens inactive | Ga16 nonsel ant inactive
O=C(O)C(Oc1ccc2c(-c3ccccc3)cc(=O)oc2c1)c1ccccc1 (stereo not given)	none
CCN(CC)C(=O)Oc1nnc(SC(C)C)n1-c1ccc(Cl)c(Cl)c1	TAAR1 agonist 44.9 | TAAR1 ag confirm inactive | Ga16 ag counter 13.9 | TAAR1 desens inactive | Ga16 nonsel ant inactive
O=C(C(=O)N1CCCCCC1)c1c[nH]c2ccccc12	none (no result: CHO parental Ca, OX1R antag-1, OX1R antag-2)
COc1cccc(NC(=O)c2c(C)cc(C)cc2CC(C)(C)C(=O)O)c1	none
O=C(Cc1c(F)c(F)c(F)c(F)c1F)Nc1nc(-c2ccccc2)cs1	TAAR1 agonist 54, CHO parental Ca 48, OX1R antag-2 48 | TAAR1 ag confirm 83 | Ga16 ag counter 33 | TAAR1 desens 69 | Ga16 nonsel ant 30
O=C(NC(=S)NNC(=O)[C@H]1C[C@@H]1c1ccccc1)c1cccc(F)c1	TAAR1 agonist 77 | TAAR1 ag confirm 74 | Ga16 ag counter 83 | TAAR1 desens inactive | Ga16 nonsel ant 30
CC(C)N(C)CCOC(=O)/C=C/c1ccccc1	TAAR1 agonist 72.6, TAAR1 antag 54.2 | TAAR1 ag confirm inactive | Ga16 ag counter inactive | TAAR1 desens inactive | Ga16 nonsel ant inactive
O=C(O)c1ccccc1C(=O)Nc1ccc(-n2ccc(C(F)(F)F)n2)cc1	none
CC(C)[C@H](NC(=O)C1CC1)C(=O)N1CCC[C@H]1C(=O)NCCc1ccccc1Cl	TAAR1 agonist 61.9, TAAR1 antag 69.0 (no result: CHO parental Ca, OX1R antag-1, GPR7 antagonist, OX1R antag-2) | TAAR1 ag confirm 92.4 | Ga16 ag counter inactive | TAAR1 desens 89.9 | Ga16 nonsel ant inactive
CCCCC(=O)NC(=S)NNC(=O)c1ccc(Cl)cc1Cl	TAAR1 agonist 106, TAAR1 antag 49 (no result: CHO parental Ca, OX1R antag-1, OX1R antag-2) | TAAR1 ag confirm 131 | Ga16 ag counter 110 | TAAR1 desens 79 | Ga16 nonsel ant 55
COc1ccc(S(=O)(=O)n2nc(C)cc2C)cc1OC	none
C[C@@H](C(=O)N[C@@H](Cc1c[nH]c2ccccc12)C(=O)O)n1nnc2ccccc2c1=O	none
O=C(Nc1ccc(Cl)c([N+](=O)[O-])c1)c1ccc(NCCCN2CCOCC2)c([N+](=O)[O-])c1	TAAR1 agonist 75.5, CHO parental Ca 42.4, TAAR1 antag 91.1 | TAAR1 ag confirm 76.8 | Ga16 ag counter 28.0 | TAAR1 desens 98.8 | Ga16 nonsel ant 35.2
CC(C)[C@H](NC(=O)CC1CCCC1)C(=O)N1CCC[C@H]1C(=O)NCCc1ccccc1Cl	TAAR1 agonist 65.1, TAAR1 antag 57.4 (no result: CHO parental Ca, OX1R antag-1, GPR7 antagonist, OX1R antag-2) | TAAR1 ag confirm 85.1 | Ga16 ag counter inactive | TAAR1 desens 85.9 | Ga16 nonsel ant inactive
CCCC[C@@H]1CNCCN1CCc1cccc2ccccc12	TAAR1 agonist 66, TAAR1 antag 75 (no result: GPR7 antagonist) | TAAR1 ag confirm 70 | Ga16 ag counter inactive | TAAR1 desens 87 | Ga16 nonsel ant inactive
Cn1c(CNC(=O)C2CCCCC2)cc2cc(Cl)ccc21	TAAR1 agonist 65, TAAR1 antag 70 | TAAR1 ag confirm inactive | Ga16 ag counter inactive | TAAR1 desens inactive | Ga16 nonsel ant inactive
Cc1nnc(SC(C)C(=O)Nc2c(C)n(C)n(-c3ccccc3)c2=O)n1N (stereo not given)	none
Cc1cc(=O)[nH]c(Nc2cccc(F)c2)n1	TAAR1 agonist 51 | TAAR1 ag confirm 81 | Ga16 ag counter inactive | TAAR1 desens inactive | Ga16 nonsel ant inactive
